Screening results deposited in PubChem BioAssay by Johns Hopkins Ion Channel Center.
Kir21 inh: blocks the mouse Kir2.1 inward-rectifier potassium channel; B-score at 10 µM; P35561; 310,000 tested, 0.85% active; HEK293-Kir2.1, FluxOR thallium flux fluorescence; active compounds read low; AID 1672;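 active = fluorescence ratio B-score at or below minus 3 SD of library scores, with starting-brightness B-score within 2 SD, cut at about -4.2 in these data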;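 also: channel flux triggered by added potassium and thallium sulfate stimulus; B-score of peak minus minimum fluorescence over baseline after thallium stimulus; more negative B-score means stronger Kir2.1 block with less thallium influx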
KCNK3 inh: human KCNK3 channel inhibition, primary screen. O14649. B-score at 10 µM. CHO-KCNK3 thallium flux, FluxOR fluorescence; active compounds read low. 340,000 tested, 0.84% active;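 active = B-score under library mean minus 4 SD, starting fluorescence ratio at most library mean plus 5 SD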;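 also: more negative B-score means stronger inhibition of thallium flux through KCNK3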
Target sequence (O14649 whole entry, looked up): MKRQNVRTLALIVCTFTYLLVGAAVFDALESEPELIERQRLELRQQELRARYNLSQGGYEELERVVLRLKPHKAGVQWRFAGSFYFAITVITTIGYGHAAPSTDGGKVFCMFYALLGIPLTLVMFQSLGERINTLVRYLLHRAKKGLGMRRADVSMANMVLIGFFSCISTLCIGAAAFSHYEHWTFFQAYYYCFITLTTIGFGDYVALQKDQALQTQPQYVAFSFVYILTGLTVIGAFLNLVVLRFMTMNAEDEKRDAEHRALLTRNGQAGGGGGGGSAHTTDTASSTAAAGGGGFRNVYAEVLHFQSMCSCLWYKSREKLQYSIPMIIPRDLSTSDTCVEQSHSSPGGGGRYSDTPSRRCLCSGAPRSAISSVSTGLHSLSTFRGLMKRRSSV
hERG protect: compounds protecting human hERG from proarrhythmic drug block; Q12809; CHO-hERG, FluxOR thallium flux, dofetilide IC70 present; activation (rescue from dofetilide block), less the hit threshold, % at 10 µM; 310,000 tested, 0.51% active; AID 1511;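 active = activation above the mean of controls blocked by dofetilide plus 5 SD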;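 also: thallium influx through hERG after potassium depolarization seen as dye fluorescence rise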
KCNK9 inh: inhibitors of human KCNK9 two-pore domain potassium channel; 310,000 tested, 1.2% active; Q9NPC2; HEK293 KCNK9, FluxOR thallium flux fluorescence; active compounds read low; B-score at 10 µM;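 active = ratio B-score over 3 SD below the library mean, with starting fluorescence within 5 SD of its mean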;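 also: negative B-score means less thallium flux so channel inhibition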
KCNQ1 block: human KCNQ1 channel inhibition. B-score at 10 µM. 310,000 tested, 1.3% active. P51787. CHO-K1 KCNQ1, FluxOR thallium flux fluorescence; active compounds read high;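 active = compounds whose thallium flux B-score, printed positive for inhibition, exceeds three library SD while starting fluorescence stays within three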;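 also: channel opened by potassium depolarization with thallium stimulus after 20 min compound exposure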
KCNQ1 act: potentiators or activators of human KCNQ1 potassium channel; CHO-K1 KCNQ1, thallium flux FluxOR fluorescence; active compounds read high; AID 2648; 310,000 tested, 0.35% active; B-score at 10 µM;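 active = fluorescence ratio B-score, a plate-corrected score, at least three library SD, with initial intensity B-score within 5 SD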
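Schedule – 37 °C overnight plating, 90-min dark dye load, 20-min compound pretreatment · System – stable KCNQ1 CHO-K1 line · Probe or stimulus – thallium- and potassium-containing depolarizing buffer · Measured by – kinetic FluxOR fluorescence, 10 s baseline plus 110 s post-stimulus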
KCNK9 block conf: human KCNK9 inhibitor confirmation. shares compounds with KCNK9 inh. HEK293 KCNK9 cells, FluxOR thallium flux fluorescence. inhibition, % at 10 µM. 4,900 tested, 43% active;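 active = thallium signal inhibited by more than 5 SD of the compound-free buffer control wells, on both duplicate plates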;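 also: 0% = assay buffer control wells without compound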
Kir2-1 spec: tests whether KCNK9 modulators also affect mouse Kir2.1; 4,900 tested, 4% active; shares compounds with KCNK9 inh; inhibition, % at 10 µM; Kir2.1 cells, FluxOR thallium flux fluorescence;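 active = thallium signal drop more than 5 SD beyond the mean of the no-compound control wells, seen in both duplicate plates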;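 also: signal is fluorescence rise after thallium addition divided by baseline fluorescence; plate controls were assay buffer only for no effect and full block by chlorpromazine control for full effect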
HEK293 Tl ctr: second counter-screen for KCNK9 modulators: effect in non-induced cells. AID 492997. inhibition, % at 10 µM. 4,900 tested, 40% active. shares compounds with KCNK9 inh. non-induced KCNK9-HEK293, FluxOR thallium flux;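 active = thallium signal drop beyond 5 SD of the untreated control mean, on both duplicate plates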;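 also: plate controls were buffer only IC0 wells for no effect and SID17386958 at its maximal inhibitory level for full effect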
Starred values were filed as active, the others as inactive; i = inactive; nt = no result shown; ! = a repeat was not active. A selection: hits, their analogues and other compounds. The true share with any hit is near 3.7%.

SMILES	Kir21 inh	KCNK3 inh	hERG protect	KCNK9 inh	KCNQ1 block	KCNQ1 act	KCNK9 block conf	Kir2-1 spec	HEK293 Tl ctr
Cn1cnc2cc(NCc3ccccc3O)ccc21	0.56	i	1	i	i	i	nt	nt	nt
NS(=O)(=O)c1ccc(NC2=CC(c3ccc([N+](=O)[O-])cc3)N(c3ccc(S(N)(=O)=O)cc3)C2=O)cc1 (stereo unspecified)	-1.1	i	-6	i	i	i	nt	nt	nt
Clc1ccc(N=c2ssnc2Cl)cc1	-2.1	i	-18	i	i	i	nt	nt	nt
Cc1nn(-c2ccccc2)c(N)c1Sc1cccc([N+](=O)[O-])c1	0.55	i	-9	-13*	i	i	66%*	i	29%*
CCOc1ccc(C2C(C(=O)c3ccco3)=C(O)C(=O)N2Cc2cccnc2)cc1 (stereo unspecified)	0.4	i	-9	i	i	i	nt	nt	nt
CCC(C)(C)NC(=O)C(C(C)C)N(CC1CCCO1)C(=O)CNS(=O)(=O)c1ccc(F)cc1 (stereo unspecified)	0.63	i	-8	i	i	i	nt	nt	nt
COc1cc(/C=C2\SC(=Nc3ccccc3)N(CCc3c[nH]c4ccccc34)C2=O)ccc1OC(C)C(=O)O (stereo unspecified)	-0.32	i	-11	i	i	i	nt	nt	nt
O=C(O)CC1S/C(=N/N=C/c2ccccn2)NC1=O (stereo unspecified)	2.4	i	-3	i	i	i	nt	nt	nt
CC(C)C[C@H]1CNC(=O)C(=O)N1CC1CCN(CC2CCC(C(C)(C)C)CC2)CC1 (stereo partly specified)	nt	i	nt	nt	nt	nt	nt	nt	nt
CCN(CC)C(=O)N1c2ccccc2C=Cc2ccccc21	-0.74	i	-10	-8.2*	i	i	42%*	i	30%*
Cn1cc(S(=O)(=O)N2CCCC(C(=O)O)C2)cn1 (stereo unspecified)	-1	i	4	i	i	i	nt	nt	nt
CC(C)c1ccccc1NC(=O)COC(=O)C1(C)CC1(Cl)Cl (stereo unspecified)	-1.1	i	-7	i	i	i	nt	nt	nt
CSc1cccc(NC(=S)N(CCCN2CCCC(C)C2)Cc2cccs2)c1 (stereo unspecified)	-0.76	i	-28	i	i	i	nt	nt	nt
Cc1ccc(OCCCOc2cccc3cccnc23)cc1C	-1.7	i	-9	i	i	i	i	i	i
C(=N\N1CCN(Cc2ccccc2)CC1)/c1cccs1	1.9	i	-4	i	i	i	nt	nt	nt
O=C(Nc1ccccc1)c1nc2ccccc2s1	0.83	i	-10	i	i	i	nt	nt	nt
O=C1CCSc2ccc(Cl)cc2N1Cc1ccccc1	-1.5	i	-5	i	i	i	nt	nt	nt
Cc1cc(/C=c2/sc3nc4ccccc4n3c2=O)c(C)n1-c1ccccn1	-1.9	i	-12	i	i	i	nt	nt	nt
C#CCSc1n[nH]c(-c2ccco2)n1	2.9	i	-8	i	i	i	nt	nt	nt
COc1ccc(N2CCN(S(=O)(=O)c3ccc(OC)cc3)CC2)cc1	-0.92	i	-6	i	i	i	nt	nt	nt
O=C1CC(c2ccco2)CC(O)=C1C=Nc1cc(Cl)ccc1Cl (stereo unspecified)	0.04	i	-4	i	i	i	nt	nt	nt
CN(C)CCCN(C(=O)c1ccc2c(c1)CCCC2)c1nc2ccc(F)cc2s1	-3.7	i	-21	i	i	i	nt	nt	nt
CCc1ccccc1NC(=O)c1ccc(-n2c(C)ccc2C)cc1	0.9	i	-6	-8.5*	i	i	32%*	i	i
Cn1c(=O)[nH]c(=O)c2c1[nH]c(=S)n2Cc1ccc(Cl)cc1	1.1	i	-4	i	i	i	nt	nt	nt
COc1ccc(C2C(C(=O)Nc3ccc4c(c3)OCCO4)c3ccccc3C(=O)N2C)cc1 (stereo unspecified)	2.4	i	-10	i	i	i	nt	nt	nt
SMILES	Kir21 inh	KCNK3 inh	hERG protect	KCNK9 inh	KCNQ1 block	KCNQ1 act	KCNK9 block conf	Kir2-1 spec	HEK293 Tl ctr
O=C(CCCc1ccccc1)NCc1ccccc1Cl	1.3	i	-9	i	i	i	nt	nt	nt
C/C(=N\NC(=S)NCCc1ccccc1)c1ccc(C)cc1	1.9	i	-12	i	i	i	i	i	i
CC(C(=O)Nc1ccccc1-c1ccccc1)N(C)Cc1nc2ccccc2c(=O)[nH]1 (stereo unspecified)	-1.3	i	-7	i	i	i	nt	nt	nt
COCC1CCN(C(=O)c2cc(COc3ccccc3SC)on2)C1 (stereo unspecified)	-1.8	i	-9	i	i	i	nt	nt	nt
CN(c1ccccc1)S(=O)(=O)c1cccc(NC(=O)c2ccc(=O)[nH]n2)c1	nt	i	nt	nt	nt	nt	nt	nt	nt
Cc1nn(-c2ccccc2)c(N2CCCC2)c1/C=N/NC(=S)Nc1ccccc1C(F)(F)F	0.09	i	-3	-9.1*	i	i	44%*	i	i
CCc1c(C)sc(NC(=O)Cn2nc(C(F)(F)F)c3c2CCCC3)c1C#N	-1.9	i	-11	i	i	i	nt	nt	nt
COC(=O)N/N=C/c1c(C)nn(-c2cccc(Cl)c2)c1Cl	-0.49	i	-6	-8.3*	i	i	42%*	i	28%*
Cc1ccsc1/C=N/N1CCN(C2c3ccccc3-c3ccccc32)CC1	-2.8	i	-5	i	i	i	i	i	27%*
C[C@@H]1CN([C@@H](C)CO)C(=O)c2cc(NC(=O)Nc3ccc(F)cc3)ccc2O[C@@H]1CN(C)Cc1ccc(Oc2ccccc2)cc1	nt	i	nt	nt	nt	nt	nt	nt	nt
O=C(Nc1ccc(F)cc1)c1sccc1SCc1cccc(C(F)(F)F)c1	-1.9	i	-9	-13*	i	i	62%*	46%*	48%*
Cn1c(CCCOc2ccc(Cl)cc2Cl)nnc1SCC(=O)Nc1ccc(F)c(Cl)c1	1.5	i	-9	i	i	i	i	i	i
CCOC(=O)c1cnn(-c2nc(CC)nc3sc4c(c23)CCC4)c1N	-0.55	i	-6	-10*	i	i	36%*	i	i
Cc1ccc(-n2cc(CN3CCC(CO)(Cc4cccc(C(F)(F)F)c4)CC3)cn2)cc1	-2.5	i	-23	i	i	i	nt	nt	nt
COC(=O)c1cc(S(=O)(=O)N2CCCC(C)C2)cn1C (stereo unspecified)	0.22	i	-3	i	i	i	nt	nt	nt
